High-throughput results (PubChem)
This is a sample that favours compounds with a hit; in the whole collection about 2.9% have one here.
TRPC6 activator: activates the mouse TRPC6 cation channel | HEK293-TRPC6 membrane potential dye fluorescence; stronger effect = higher value | 310,000 tested, 0.13% active | B-score at 10 µM | Q61143;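 active means B-score of the integrated fluorescence ratio above library mean plus 3 SD, and starting fluorescence ratio within library mean plus 5 SD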;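 further: higher score means more depolarization so channel activation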
Target sequence (Q61143 whole entry, looked up): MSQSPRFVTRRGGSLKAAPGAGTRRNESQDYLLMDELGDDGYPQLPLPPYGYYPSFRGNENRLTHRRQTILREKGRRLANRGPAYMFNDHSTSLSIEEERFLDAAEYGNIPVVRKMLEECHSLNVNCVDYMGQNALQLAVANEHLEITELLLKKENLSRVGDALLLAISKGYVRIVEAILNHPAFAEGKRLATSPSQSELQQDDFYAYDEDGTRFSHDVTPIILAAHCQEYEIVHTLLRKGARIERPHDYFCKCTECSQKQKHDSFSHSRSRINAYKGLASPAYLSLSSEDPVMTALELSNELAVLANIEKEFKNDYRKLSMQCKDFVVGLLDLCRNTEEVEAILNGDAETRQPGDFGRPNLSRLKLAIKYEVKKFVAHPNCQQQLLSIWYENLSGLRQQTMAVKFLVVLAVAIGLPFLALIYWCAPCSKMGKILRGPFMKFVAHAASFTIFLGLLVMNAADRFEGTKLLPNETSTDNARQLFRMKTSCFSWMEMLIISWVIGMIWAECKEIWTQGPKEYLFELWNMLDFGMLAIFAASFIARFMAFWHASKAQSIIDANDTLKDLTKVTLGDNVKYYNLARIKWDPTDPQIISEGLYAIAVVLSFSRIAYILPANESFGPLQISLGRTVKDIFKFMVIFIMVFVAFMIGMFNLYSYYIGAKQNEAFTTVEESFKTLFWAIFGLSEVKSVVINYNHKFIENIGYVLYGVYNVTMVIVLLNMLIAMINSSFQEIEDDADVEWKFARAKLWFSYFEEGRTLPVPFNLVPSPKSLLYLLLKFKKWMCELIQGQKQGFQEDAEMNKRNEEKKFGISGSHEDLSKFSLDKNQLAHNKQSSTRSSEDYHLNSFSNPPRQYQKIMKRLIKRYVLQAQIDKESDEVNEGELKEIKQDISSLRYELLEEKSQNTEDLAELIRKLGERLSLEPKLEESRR
TRPC6 inh: mouse TRPC6 channel inhibition; Q61143; HEK293-TRPC6, membrane potential dye, ACh-evoked depolarization; stronger effect = lower value; B-score at 10 µM; 310,000 tested, 1.1% active; AID 2553;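 active means B-score under library mean minus 3 SD, initial fluorescence not abnormally high, positive integrated signal ratio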;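 further: B-score derived from integrated fluorescence ratio over the kinetic read; more negative B-score means stronger inhibition of depolarization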
TRPC4 block: inhibitors of mouse TRPC4 channel | Q9QUQ5 | HEK293 TRPC4beta/mu-opioid, DAMGO-evoked Fluo4 calcium flux; stronger effect = lower value | B-score at 10 µM | 300,000 tested, 0.39% active;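 active means B-score over 3 SD under the library average, no early fluorescence shift, positive overall ratio signal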
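Assay system: Stable TRPC4beta/mu-opioid receptor HEK293 cells | Reagent: DAMGO in two steps, submaximal then maximal | Compound dosing: Single concentration per test compound | Signal: Fluo4 Ca2+ flux fluorescence | Evaluation: Per-well B score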
TRPC4 potent: allosterically enhances the mouse TRPC4 cation channel | Q9QUQ5 | HEK293 TRPC4beta/mu-opioid, DAMGO EC20, Fluo-4 Ca2+ flux; stronger effect = higher value | B-score at 10 µM | 310,000 tested, 0.42% active | AID 2227;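 active means B-score of calcium response area above 5 SD of library B-scores, with initial fluorescence ratio within 5 SD of library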;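 further: B-score of integrated fluorescence ratio over time as area under calcium response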
Kir21 inh: blocks the mouse Kir2.1 inward-rectifier potassium channel. HEK293-Kir2.1, FluxOR thallium flux fluorescence; stronger effect = lower value. B-score at 10 µM. 310,000 tested, 0.85% active;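 active means fluorescence ratio B-score at or below minus 3 SD of library scores, with starting-brightness B-score within 2 SD, cut at about -4.2 in these data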;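 further: channel flux triggered by added potassium and thallium sulfate stimulus; B-score of peak minus minimum fluorescence over baseline after thallium stimulus; more negative B-score means stronger Kir2.1 block with less thallium influx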
TRPC4 act: TRPC4 (mouse) channel activation. Q9QUQ5. HEK293 TRPC4beta/mu-opioid, Fluo4 calcium fluorescence; stronger effect = higher value. B-score at 10 µM. 310,000 tested, 0.49% active;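 active means B-score above 5 SD of library B-scores, and initial fluorescence ratio not above library mean plus 5 SD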;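 further: positive B-score marks a calcium rise read as TRPC4 activation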
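System: HEK293 cells stably co-expressing mouse TRPC4beta and mu-opioid receptor; Schedule: Fluo4 dye loading 45 min at room temperature, 110 s recording; Detection: Fluo4 fluorescence, kinetic; Evaluation: B-scored integrated calcium fluorescence ratio; Controls: buffer (low) and maximal DAMGO (high).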
TRPC4 spec 2: mouse TRPC4 off-target activity of TRPC6 inhibitors, second screen; shares compounds with TRPC6 inh; HEK293 TRPC4/MOR, membrane potential dye fluorescence; channel activated by saturating DAMGO dose; inhibition, % at 10 µM; 920 tested, 42% active;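 active means compounds whose fluorescence signal differed from control wells by over 3 SD, either direction, in both duplicate plates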
TRPC4 spec: mouse TRPC4 off-target activity of TRPC6 inhibitors | shares compounds with TRPC6 inh | HEK293 TRPC4/mu-opioid, membrane potential fluorescence | activity change, negative = inhibition, % at 10 µM | 920 tested, 61% active | AID 2777;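 active means rise or fall in signal beyond 3 SD of buffer-only wells in both replicate plates, either sign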;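 further: integrated kinetic ratio of fluorescence range over baseline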
HEK293 MPD ctr 2-1: second counter-screen for TRPC6 inhibitors: parental HEK293 cells; 920 tested, 31% active; parental HEK293 membrane potential dye fluorescence; maximal acetylcholine challenge after compound addition; AID 2779; signal change vs control, % at 10 µM; shares compounds with TRPC6 inh;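 active means membrane potential signal moving either way by over 3 SD of the maximum-effect control, in both duplicate plates, meaning non-specific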
HEK293 MPD ctr-1: parental HEK293 nonspecific activity of TRPC6 inhibitors; shares compounds with TRPC6 inh; parental HEK293 membrane potential dye fluorescence; membrane potential signal change, % at 10 µM; 920 tested, 60% active; AID 2780;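 active means membrane potential signal shifting up or down by more than 3 SD of buffer-only wells, on both duplicate plates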
HEK293 MPD ctr-2: checks TRPC6 modulator effects in parental HEK293 cells. membrane potential signal change, % at 10 µM. 2,400 tested, 51% active. membrane potential dye fluorescence. shares compounds with TRPC6 inh;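 active means membrane potential signal moves up or down beyond 5 SD from buffer-only wells, on both duplicate plates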
HEK293 MPD ctr 2-2: second counter-screen for TRPC6 modulators: effect in parental HEK293 cells. membrane potential dye fluorescence; after compound, maximal acetylcholine stimulation. 2,400 tested, 14% active. inhibition, % at 10 µM. shares compounds with TRPC6 inh;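 active means membrane potential signal drops by more than 5 SD from the mean control signal, in both duplicate plates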;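 further: plate controls were acetylcholine ECmax control wells for no effect and buffer only wells for full effect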
TRPC4/MOR mod: selectivity of TRPC6 modulators against mouse TRPC4; shares compounds with TRPC6 inh; HEK293 TRPC4/mu-opioid, membrane potential fluorescence; percent change from control (negative = decrease, positive = increase), % at 10 µM; 2,400 tested, 69% active; AID 488927;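 active means membrane potential signal moved up or down beyond 5 SD of buffer control wells, in both duplicate plates, actives on both sides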;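 further: plate controls were assay buffer wells for no effect and DAMGO maximal-effect wells for full effect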
TRPC4/MOR inh 2: second selectivity test of TRPC6 modulators against mouse TRPC4; shares compounds with TRPC6 inh; HEK293 TRPC4/mu-opioid, membrane potential dye fluorescence; stimulated with maximal-effect DAMGO; inhibition, % at 10 µM; 2,400 tested, 55% active;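 active means drop in membrane potential signal beyond 5 SD of the control wells in both duplicate plates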;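 further: TRPC4 counter screen for TRPC6 hits run under conditions tuned for TRPC6 not TRPC4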
TRPC6 block conf: confirmation of mouse TRPC6 inhibitors; 3,300 tested, 43% active; AID 488960; HEK293-TRPC6, membrane potential dye, ACh-evoked depolarization; inhibition, % at 10 µM; shares compounds with TRPC6 inh;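 active means fluorescence ratio falls more than 5 SD below the full-stimulation control mean, in both duplicate runs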;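 further: integrated fluorescence ratio of peak minus minimum over baseline after agonist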
TRPC6 act confirm: confirmation of mouse TRPC6 activators; shares compounds with TRPC6 inh; HEK293-TRPC6 membrane potential dye fluorescence, FDSS; activation, % at 10 µM; 2,800 tested, 11% active;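 active means ratio signal rise beyond 5 SD above unstimulated control wells' mean, seen in both duplicate runs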;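 further: plate controls were buffer EC0 wells for no effect and acetylcholine ECmax response for full effect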
* marks the source's active call; other numbers are inactive results; i = inactive; / = not tested or not shown.

SMILES	TRPC6 activator	TRPC6 inh	TRPC4 block	TRPC4 potent	Kir21 inh	TRPC4 act	TRPC6 block conf	TRPC6 act confirm	others
O=C(NC1CCCCC1)c1cc(-c2ccccc2O)on1	i	i	i	i	-0.26	i	/	/
CC(C)C[C@H](NC(=O)[C@@H]1Cc2ccccc2CN1)C(=O)Nc1ccc(C(C)C)cc1	i	-5.2*	i	i	-0.19	i	i	i	HEK293 MPD ctr-2=i;HEK293 MPD ctr 2-2=i;TRPC4/MOR mod=-12%*;TRPC4/MOR inh 2=68%*
COc1cccc(CN2CCC(n3nccc3NC(=O)CCOc3ccccc3)CC2)c1O	i	-10*	i	i	0.01	i	i	i	TRPC4 spec 2=i;TRPC4 spec=1.8%*;HEK293 MPD ctr 2-1=i;HEK293 MPD ctr-1=0.8%*
O=C(COc1ccccc1)Nc1cccc(-c2ccc(N3CCOCC3)nn2)c1	i	i	i	i	0.04	i	/	/
O=C(N1CCC(n2nc(-c3ccccc3)oc2=O)CC1)C1(c2ccccc2)CC1	i	i	i	i	1.5	i	/	/
CS(=O)(=O)N(CC(=O)Nc1ccc(S(=O)(=O)N2CCCC2)cc1)c1cccc(F)c1	i	i	i	i	0.76	i	/	/
Cc1cc(C)n2nc(S(=O)(=O)NC(C)(C)C)nc2n1	i	i	i	i	0.05	i	/	/
CCC1CCCCN1CCCNC(=O)c1c(O)nc2cc(C)ccn2c1=O (stereo not drawn)	i	i	i	i	1.3	i	/	/
CC1CCc2c(C(=O)Nc3cccc(-c4nn[nH]n4)c3)csc2C1 (stereo not drawn)	i	i	i	i	0.37	i	/	/
O=C(Nc1ccc(Cl)c(Cl)c1)C1C2C=CC3(O2)C1C(=O)N(CCN1CCCCC1)C3C(=O)NC1CCCCC1 (stereo not drawn)	i	i	i	i	0.06	i	/	/
CC1Cc2ccccc2N1C(=O)CN1CCCCC1 (stereo not drawn)	i	i	i	i	0.2	i	/	/
C=CCOc1c(CNC2CCCC2)cc(Cl)cc1OC	i	-5.4*	-6*	i	-1.9	i	95%*	/	HEK293 MPD ctr-2=431%*;HEK293 MPD ctr 2-2=151%*;TRPC4/MOR mod=99%*;TRPC4/MOR inh 2=90%*
COc1ccc(-c2csc(N(CCCN(C)C)C(=O)c3ccccc3F)n2)cc1	i	-6.5*	i	i	-1.2	i	51%*	i	HEK293 MPD ctr-2=i;HEK293 MPD ctr 2-2=i;TRPC4/MOR mod=i;TRPC4/MOR inh 2=85%*
CCC(C)(C)NC(=O)CSc1nc(Cc2ccccc2)nc2ccccc12	i	i	i	i	-1.5	i	/	/
COc1cc(NS(=O)(=O)c2ccc(NC(=S)Nc3ccccc3)cc2)nc(OC)n1	i	i	i	i	-0.09	i	/	/
CCOc1ccc(-n2c(-c3ccccc3)c[n+]3c2CCC3)cc1	i	-6.3*	i	i	3.5	i	45%*	i	HEK293 MPD ctr-2=-58%*;HEK293 MPD ctr 2-2=62%*;TRPC4/MOR mod=-13%*;TRPC4/MOR inh 2=30%*
c1ccc2oc(C3=NNC(=NC4CC4)SC3)cc2c1	i	-8.4*	i	i	-1.9	i	i	i	TRPC4 spec 2=i;TRPC4 spec=i;HEK293 MPD ctr 2-1=i;HEK293 MPD ctr-1=i
Cc1ccc(C)c(N2CCN(C(=O)c3nn(C)c4c3CS(=O)(=O)c3ccccc3-4)CC2)c1	i	i	i	i	-0.18	i	/	/
Cc1ccc(-c2nc(C(=O)NCCCN3CCOCC3)cc3c2[nH]c2ccccc23)cc1	i	-6.6*	i	i	-0.75	i	i	i	TRPC4 spec 2=58%*;TRPC4 spec=-16%*;HEK293 MPD ctr 2-1=i;HEK293 MPD ctr-1=-166%*
CN(C(=O)CCCN1CCCC1=O)C1CCCN(Cc2ccccc2F)C1 (stereo not drawn)	i	-5.1*	i	i	-0.56	i	i	i	HEK293 MPD ctr-2=i;HEK293 MPD ctr 2-2=i;TRPC4/MOR mod=i;TRPC4/MOR inh 2=i
COc1ccc(CCNC(=O)C(=O)N/N=C/c2cccs2)cc1OC	i	i	i	i	0.25	i	/	/
O=c1cc(N2CCCC2)c2ccccc2o1	i	i	i	i	-0.04	i	/	/
CC(C)[N+](C)(CCOC(=O)C1c2ccccc2Oc2ccccc21)C(C)C	i	-9.5*	i	i	0.68	i	105%*	i	TRPC4 spec 2=i;TRPC4 spec=i;HEK293 MPD ctr 2-1=-18%*;HEK293 MPD ctr-1=i
COc1cccc(CNC(=O)C(NS(=O)(=O)c2ccc3c(c2)CCN3C(C)=O)C(C)C)c1 (stereo not drawn)	i	i	i	i	1	i	/	/
FC(F)Sc1ccc(-n2cc(-c3ccc(Cl)cc3)[n+]3c2CCC3)cc1	i	-7*	i	i	-0.06	i	53%*	i	TRPC4 spec 2=i;TRPC4 spec=-14%*;HEK293 MPD ctr 2-1=-40%*;HEK293 MPD ctr-1=-216%*
CCc1ccccc1N(CC(=O)NC(C)(C)C)C(=O)CCC(=O)Nc1ccccn1	i	i	i	i	1.1	i	/	/
Cc1ccc(OCCCCCCN2CCNCC2)cc1	i	-6.7*	i	i	-1.6	i	i	i	TRPC4 spec 2=48%*;TRPC4 spec=0.1%*;HEK293 MPD ctr 2-1=i;HEK293 MPD ctr-1=7.4%*
